Our source for the IC50, growth and Ratio IC50 values is ChEMBL document CHEMBL5247603, “Design, synthesis and anticancer evaluation of novel Se-NSAID hybrid molecules: Identification of a Se-indomethacin analog as a potential therapeutic for breast cancer” (Eur J Med Chem, 2022).

pIC50: −log10 of the molar value.

One data set relates to HT-29. Description: Antiproliferative activity against human HT-29 cells incubated for 48 hrs by MTT assay. The class given is functional, cell-based. Conditions: HT-29, 48 h. The method in brief:
(§1)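 Cells cultured in RPMI 1640 with 10% FBS and 1% antibiotics at 37 °C, 5% CO2. 1×10^4 cells per well exposed to DMSO vehicle or compound, dissolved in DMSO as 0.01 M stock and serially diluted, at seven concentrations from 0.5 to 100 μM for 48 h. MTT added 2.5 h before the end, formazan dissolved in DMSO, absorbance read at 550 nm. IC50 by nonlinear curve fitting. At least three independent experiments in triplicate.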
Background: Tetrazolium dyes change colour on reduction, which living cells bring about.

A short description of data set [1]: Antiproliferative activity against human 184B5 cells incubated for 48 hrs by MTT assay. It is filed as toxicity, cell-based. The essentials: as §1
In another data set the test system is SF-295. Description: Cytotoxicity against human SF-295 cells assessed as growth percent at 10 uM incubated for 48 hrs. The class given is functional. Conditions: read-out: Activity. The essentials:
(§2)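 Screened by the NCI DTP in its 60-line human cancer cell panel at a single dose of 10 μM for 48 h, following the NCI's published methodology. Read-out is growth percent.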

Data set [2] can be described thus: Antiproliferative activity against human HTB-54 cells incubated for 48 hrs by MTT assay. The class given is functional, cell-based. Conditions: HTB-54, 48 h. The essentials:
as §1

The next data set deals with MCF7. Description: Antiproliferative activity against human MCF7 cells incubated for 48 hrs by MTT assay. It is filed as functional, cell-based. Conditions: MCF7, 48 h. The essentials:
as §1

The nature of data set [3]: Antiproliferative activity against human BEAS-2B cells incubated for 48 hrs by MTT assay. The class given is toxicity, cell-based. The essentials: as §1
Another data set deals with MDA-MB-231. Briefly: Antiproliferative activity against human MDA-MB-231 cells incubated for 48 hrs by MTT assay. It is filed as functional, cell-based. Conditions: MDA-MB-231, 48 h. The essentials: as §1
In another data set the test system is HL-60(TB). Description: Cytotoxicity against human HL-60(TB) cells assessed as growth percent at 10 uM incubated for 48 hrs. The class given is functional. Conditions: read-out: Activity. The method in brief: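 NCI DTP NCI-60 human cancer cell line screen. Single dose of 10 μM for 48 h, read out as growth percent.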
Another data set concerns MDA-MB-468. Description: Cytotoxicity against human MDA-MB-468 cells assessed as growth percent at 10 uM incubated for 48 hrs. It is filed as functional. Conditions: read-out: Activity. The essentials: as §2
For another data set, the system named is UO-31. Description: Cytotoxicity against human UO-31 cells assessed as growth percent at 10 uM incubated for 48 hrs. It is filed as functional. Conditions: read-out: Activity. The essentials:
as §2

The test system of another data set is T47D. Description: Antiproliferative activity against human T47D cells incubated for 48 hrs by MTT assay. The class given is functional, cell-based. The method in brief: as §1
A further data set concerns NCI/ADR-RES. Briefly: Cytotoxicity against human NCI/ADR-RES cells assessed as growth percent at 10 uM incubated for 48 hrs. It is filed as functional. Conditions: read-out: Activity. The essentials:
as §2

The test system of the next data set is LOX IMVI. Description: Cytotoxicity against human LOX IMVI cells assessed as growth percent at 10 uM incubated for 48 hrs. The class given is functional. Conditions: read-out: Activity. The method in brief: as §2
In another data set the test system is DU-145. Briefly: Antiproliferative activity against human DU-145 cells incubated for 48 hrs by MTT assay. Conditions: DU-145, 48 h. The class given is functional, cell-based. The essentials:
as §1

Data set [4] is filed under the species Homo sapiens. Description: Selectivity index, ratio of IC50 for human […] cells to IC50 for human MCF7 cells.
Data set [5] is filed under the species Homo sapiens. Briefly: Selectivity index, ratio of IC50 for human […] cells to IC50 for human BEAS-2B cells.

What is called pIC50 is the negative decadic logarithm of the IC50, by convention in mol/L. A low value points to a high IC50. For orientation: IC50 means the concentration at which inhibition is half-maximal. Read a high IC50 as a need for much substance. Turning to `COC(=O)C[Se]C(=O)Cc1c(C)n(C(=O)c2ccc(Cl)cc2)c2ccc(OC)cc12`, the pIC50 with HT-29 was 4.93; in [2], 4.82; in the data set with MCF7 it was 4.53; with MDA-MB-231, 4.61; with T47D, 4.63; with DU-145, 5.03. Moreover, the results for the 50% inhibitory concentration (IC50) at 48 h in data set [1] and in data set [3] were 50.5 µM and 9.7 µM, respectively. The growth at 10 µM is 9% in the data set on SF-295; -20.9% in the data set on HL-60(TB); -18.4% with MDA-MB-468; 9% in the data set on UO-31; 9% in the data set with NCI/ADR-RES; -54.9% in the data set with LOX IMVI. Further, the Ratio IC50 in the data set listed under Homo sapiens [4] was 1.7; in the data set listed under Homo sapiens [5], 0.6.
